# ERAP1 HTS inh = ERAP1 (human) enzyme inhibition. Q9NZ08. recombinant ERAP1, Leu-AMC fluorescence, 60 min. inhibition, % at 10.7 µM. 340,000 tested, 0.15% active. AID 652197;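 active = mean replicate inhibition of at least 30%, or all replicates individually reaching that 30% level; inactive = mean below 30% and not every replicate reaching it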;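 note: 0% = neutral control wells and 100% = L-leucinethiol positive control wells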
# Target sequence (Q9NZ08 whole entry, looked up): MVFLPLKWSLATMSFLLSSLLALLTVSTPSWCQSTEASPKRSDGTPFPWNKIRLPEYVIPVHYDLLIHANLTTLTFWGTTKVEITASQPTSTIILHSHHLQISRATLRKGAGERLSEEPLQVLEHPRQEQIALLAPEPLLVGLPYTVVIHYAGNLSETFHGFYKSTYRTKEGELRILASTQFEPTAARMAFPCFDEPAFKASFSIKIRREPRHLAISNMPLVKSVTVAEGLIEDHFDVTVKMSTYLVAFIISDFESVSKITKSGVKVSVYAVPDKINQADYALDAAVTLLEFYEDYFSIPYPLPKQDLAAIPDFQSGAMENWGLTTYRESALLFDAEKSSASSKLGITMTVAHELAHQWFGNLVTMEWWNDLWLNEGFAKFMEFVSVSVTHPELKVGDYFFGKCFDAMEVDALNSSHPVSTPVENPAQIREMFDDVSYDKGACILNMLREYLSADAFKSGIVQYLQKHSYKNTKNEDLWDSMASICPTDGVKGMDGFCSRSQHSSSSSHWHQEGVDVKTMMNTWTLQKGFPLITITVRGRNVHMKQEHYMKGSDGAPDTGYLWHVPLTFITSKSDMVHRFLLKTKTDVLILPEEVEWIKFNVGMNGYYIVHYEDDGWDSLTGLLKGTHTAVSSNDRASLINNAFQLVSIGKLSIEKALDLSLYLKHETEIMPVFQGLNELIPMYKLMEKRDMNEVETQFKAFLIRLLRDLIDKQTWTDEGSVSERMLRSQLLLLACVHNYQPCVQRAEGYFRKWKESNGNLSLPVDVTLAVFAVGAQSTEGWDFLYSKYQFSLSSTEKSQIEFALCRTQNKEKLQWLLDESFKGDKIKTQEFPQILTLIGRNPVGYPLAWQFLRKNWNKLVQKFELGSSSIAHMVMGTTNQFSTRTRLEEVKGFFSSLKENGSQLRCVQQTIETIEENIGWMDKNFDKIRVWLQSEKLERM
# PGC1a acetyl inh = lowers PGC1a acetylation signal in U2OS cells; AlphaScreen anti-acetyl-lysine; with virally co-expressed GCN5 acetyltransferase; inhibition, % at 15.6 µM; 350,000 tested, 0.17% active;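 active = every replicate shows inhibition of at least 40%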;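 note: 0% = neutral control wells and 100% = positive control wells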
# SIRT5 block = blocks human SIRT5 desuccinylation of peptide; Purified SirT5, succinyl-peptide AMC, trypsin-coupled fluorescence; AID 652115; 330,000 tested, 1.1% active; inhibition, % at 15 µM; in the data active = inhibition above about 15%
# FN deposit inh = fibronectin deposition inhibition; AH1F fibroblasts, Alexa488-fibronectin deposition fluorescence, overnight; 350,000 tested, 0.086% active; AID 743247; inhibition, % at 12.6 µM;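 active = mean inhibition across replicates of 30% or more, regardless of how many single replicates reach that level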;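 note: positive control wells lacked labelled fibronectin entirely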
#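 Material – AH1F fibroblast monolayer, labelled fibronectin deposition · Reagent – labelled fibronectin 24 nM · Timing – 1 h adhesion, overnight exposure · Measured by – fluorescence at 485 nm excitation, 525 nm emission · Read-out – inhibition of fibronectin deposition signal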
# FGF22 binding-1 = shifts melting point of recombinant human FGF22; recombinant FGF22 thermal shift, SYPRO orange fluorescence; percent of sucrose octasulfate shift, DMSO zero; 340,000 tested, 1.5% active; activity (Tm shift, normalised), % at 9.99 µM; Q9HCT0;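 active = mean Tm shift, scaled 0 neutral to 100 positive control, at about 1.3% or above, every replicate too, limit read from the data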
# FGF22 binding-2 = FGF22 (human) binding in thermal shift; shares compounds with FGF22 binding-1; recombinant FGF22 thermal shift, SYPRO orange fluorescence; thermal shift activity, °C (ΔTm) at 38 µM; 1,000 tested, 2% active;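 active = fitted rise in melting shift crosses a set limit at or below the top valid dose tested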
# TSA no protein = shows thermal shift signal without protein, FGF22 counter-screen. AID 743019. compound-only SYPRO orange thermal shift counter-screen, no protein. AC50, µM (highest dose often 38 µM). 1,000 tested, 2% active. shares compounds with FGF22 binding-1;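 active = rising signal whose fitted curve reaches the 0.54 level within the top valid dose, showing a melting point, actives reach about 13 µM in these data; inactive = the rest, including activity in the opposite direction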; note: value is where the raw curve crosses a fixed level and not half-maximal
# * hit, by the source's call; i = inactive; / = not tested or not shown; ! = not confirmed by another sample; [ ] = remark or other dose. A selection: hits, their analogues and other compounds. The true share with any hit is near 2.2%.
SMILES,ERAP1 HTS inh,PGC1a acetyl inh,SIRT5 block,FN deposit inh,FGF22 binding-1,FGF22 binding-2,TSA no protein
CN(C)CCn1c(NCc2ccc3c(c2)OCO3)nc2ccccc21,-4,6,31*,-3,0,/,/
Cc1ccc(-c2ccc([C@H]3[C@H](CO)N4C(=O)CN(C(=O)c5ccc(F)cc5)C[C@@H]34)cc2)cc1,4,7,-1,/,1,/,/
O=C(NCC[C@H]1CC[C@@H](NC(=O)C2CCOCC2)[C@@H](CO)O1)Nc1ccc(Cl)cc1,2,7,-2,-2,1.6*!,0.33[42 µM],i
COc1ccc(C[C@@H]2CCn3cc(nn3)COC[C@@H](Cc3ccccc3)NC2=O)cc1,/,/,/,-1,/,/,/
Cc1nc(NC(=O)C2CC2)sc1C(=O)Nc1ccccc1Cl,0,-18,-4,-6,1.9*,0.081,i
C[C@H]1CN([C@@H](C)CO)C(=O)c2cc(NC(=O)Cn3cnnn3)ccc2O[C@H]1CN(C)Cc1ccncc1,-3,4,-2,/,0,/,/
C[C@H](CO)N1C[C@H](C)[C@@H](CN(C)CC2CC2)Oc2ccc(NS(=O)(=O)c3cccs3)cc2C1=O,-1,0,-6,4,5.2*,0.096[42 µM],i
CCC1CCCCN1S(=O)(=O)c1ccc(NC(=O)c2ccncc2)cc1 (stereo not given),-2,/,1,/,0,/,/
COc1ccc(-n2nnnc2/C=C\Nc2ccc(C)cc2)cc1,-4,/,-3,16,25*,0.094,i
COCc1cc(C)nc(N2CCN(c3ccccc3)CC2)c1C#N,/,-4,/,-2,/,/,/
C[C@@H]1CN([C@@H](C)CO)C(=O)c2cc(NS(=O)(=O)c3ccc(F)cc3)ccc2O[C@@H](C)CCCCO[C@H]1CN(C)S(=O)(=O)c1cccs1,-1,-2,4,0,0,/,/
COc1ccccc1S(=O)(=O)N(C)C[C@@H]1Oc2cc(C#CCC(C)C)ccc2S(=O)(=O)N([C@@H](C)CO)C[C@H]1C,3,6,30*,/,21*,-1.1[42 µM],i
CCOc1ccc2nc(NCCNC(=O)Nc3cccc(C)c3)c(C#N)cc2c1,/,3,/,0,/,/,/
C[C@@H](NC(=O)C[C@@H]1CC[C@@H]2[C@H](COC[C@@H](O)CN2C(=O)Nc2cc(Cl)cc(Cl)c2)O1)c1ccccc1,-1,-1,-2,-2,-1,/,/
O=C1NC(c2ccccc2)=CC(c2ccccc2O)N1 (stereo not given),-1,/,/,-1,0,/,/
COc1cc(OC)cc(C(=O)Nc2nc3ccc(S(C)(=O)=O)cc3s2)c1,-5,/,-1,-5,1.4*,0.02,i
C[C@H]1CN([C@@H](C)CO)C(=O)CCCn2cc(nn2)CO[C@H]1CN(C)C(=O)Nc1ccnc(N2CCOCC2)c1,0,1,-4,-1,0,/,/
CN(C(=O)CCc1nnc(CCCCc2ccccc2)o1)C1CCOCC1,-2,/,-1,-19,1.4*,0.034,i
O=C(c1ccccc1)N1CC(=O)N2[C@H](CO)[C@@H](c3ccc(C#CC4CC4)cc3)[C@@H]2C1,3,0,-1,/,0,/,/
CCCNC(=O)C[C@H]1CC[C@H]2[C@@H](COc3ccc(NC(=O)Cc4ccccc4)cc3C(=O)N2C)O1,-3,-4,2,-8,0,/,/
COc1ccc(OC)c(Nc2ccc(Nc3cc(OC)ccc3OC)nn2)c1,1,-11,0,-5,1.8*,-0.071,i
CC(C)NC(=O)Nc1ccc2c(c1)C(=O)N([C@H](C)CO)C[C@H](C)[C@@H](CN(C)Cc1ccc(Oc3ccccc3)cc1)O2,1,-8,2,-8,0,/,/
CCC(=O)Nc1nc(C)c(-c2csc(Nc3ccccn3)n2)s1,0,2,2,14,1.6*,/,i
C[C@H](CO)N1C[C@H](C)[C@H](CN(C)S(=O)(=O)c2ccc(F)cc2)OCc2cnnn2CCCC1=O,0,-5,-5,-1,1.5*!,-0.09[42 µM],i
C[C@H]1CN([C@@H](C)CO)C(=O)c2ccccc2-c2ccccc2CO[C@@H]1CN(C)Cc1cccc(C(F)(F)F)c1,-1,-4,19*,-31,0,/,/
Cc1ccc(S(=O)(=O)Nc2ccc3c(c2)C(=O)N([C@@H](C)CO)C[C@H](C)[C@@H](CN(C)CC2CCCCC2)O3)cc1,-2,/,4,/,1.5*,0.15[42 µM],i

# Screens (PubChem BioAssay)
